Reference: ChEMBL document CHEMBL1122346, “Antihypertensive activity of 6-arylpyrido[2,3-d]pyrimidin-7-amine derivatives. 2. 7-Acyl amide analogues” (J Med Chem, 1983)
Values after ≈ are worked out from the molar mass of the structure shown. Values joined by “and” are separate entries in the source; they are usually repeats but may differ in a detail not shown here. Equal entries are not always repeated.

How the values were obtained:
[1] = species on record: Rattus norvegicus; experiment: Maximum percent decrease in blood pressure in SHR ( hour post dose in parentheses); format: functional
[2] = system: Rattus norvegicus; experiment: Antihypertensive activity rating in conscious SHR after 2 hr post dose at 50 mg/kg (po); Range 10-20%; format: functional
[3] = system: Rattus norvegicus; experiment: Antihypertensive activity in conscious spontaneously hypertensive rats 10 hr following 50 mg/kg p.o.; No significant reduction.; format: functional; details: route oral
[4] = Half-life measured in 1:1 ratio of MeOH and phosphate buffer at pH 7; Stable; format: ADME
Summary of the method: (§1)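 Hydrolytic stability was tested at room temperature on solutions of ca. 0.001-0.002%. Media were 0.1 N HCl (pH ~1.5), 50% MeOH/pH 7 phosphate buffer (pH ~8.0), and 50% MeOH/0.05 N aqueous NaOH (pH ~12.2). Changes in the UV spectrum were followed over 2 weeks.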

[5] = Half-life measured in 1:1 ratio of MeOH and 0.1 N NaOH; format: ADME; details: 1:1 MeOH / 0.1 N NaOH; summary of the method: as §1
[6] = Half-life measured in 0.1 N HCl; format: ADME; summary of the method: as §1
[7] = pKa value, measured in 67% of DMF; format: physicochemical; details: 67% DMF
Summary of the method: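 Dissociation constants were found by potentiometric titration in 67% N,N-dimethylformamide/water.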

[8] = system: Rattus norvegicus; experiment: Antihypertensive activity rating in conscious SHR after 24 hr post dose at 50 mg/kg (po); Range 10-20%; format: functional
[9] = system: Rattus norvegicus; experiment: Antihypertensive activity in conscious spontaneously hypertensive rats 2 hr following 50 mg/kg p.o.; No significant reduction.; format: functional; details: route oral
[10] = Half-life measured in 0.1 N HCl; Stable; format: ADME; details: buffer; summary of the method: as §1
[11] = system: Rattus norvegicus; experiment: Antihypertensive activity in conscious spontaneously hypertensive rats 24 hr following 50 mg/kg p.o.; No significant reduction.; format: functional; details: route oral
[12] = system: Rattus norvegicus; experiment: Antihypertensive activity rating in conscious SHR after 24 hr post dose at 50 mg/kg (po)v; format: functional
[13] = system: Rattus norvegicus; experiment: Antihypertensive activity in conscious spontaneously hypertensive rats 10 hr following 50 mg/kg p.o.; Range 10-20%.; format: functional; details: route oral
[14] = system: Rattus norvegicus; experiment: Antihypertensive activity rating in conscious SHR after 24 h post dose at 10 mg/kg (po); Range 10-20%; format: functional
[15] = system: Rattus norvegicus; experiment: Antihypertensive activity rating in conscious SHR after 10 hr post dose at 10 mg/kg (po); Range 20-30%; format: functional
[16] = system: Rattus norvegicus; experiment: Antihypertensive activity rating in conscious SHR after 2 hr post dose at 10 mg/kg (po); Range 20-30%; format: functional
[17] = system: Rattus norvegicus; experiment: Antihypertensive activity rating in conscious SHR after 2 hr post dose at 10 mg/kg (po); Range 10-20%; format: functional
[18] = system: Rattus norvegicus; experiment: Antihypertensive activity rating in conscious SHR after 24 h post dose at 10 mg/kg (po); 0=No significant reduction; format: functional
[19] = system: Rattus norvegicus; experiment: Antihypertensive activity rating in conscious SHR after 10 hr post dose at 10 mg/kg (po); Range 10-20%; format: functional
[20] = system: Rattus norvegicus; experiment: Antihypertensive activity rating in conscious SHR after 24-72 hr post dose at 10 mg/kg (po); Range 10-20%; format: functional
[21] = Solubility, determined in phosphate buffer at pH 7; format: physicochemical
Summary of the method: (§2)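 Dissolved compound was quantified by UV absorption. For the pH 7 value, the acidic solution was brought to pH 7 to give the unprotonated base, the precipitate was removed, and the supernatant was assayed again by UV.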

[22] = system: Rattus norvegicus; experiment: Antihypertensive activity rating in conscious SHR after 10 hr post dose at 50 mg/kg (po); format: functional
[23] = system: Rattus norvegicus; experiment: Antihypertensive activity rating in conscious SHR after 24 hr post dose at 50 mg/kg (po); format: functional
[24] = Half-life measured in 0.1 N HCl (*-<5% change after 14 days at 25 degrees C; Stable; format: ADME; details: buffer, 336 h; summary of the method: as §1
[25] = Solubility, determined in 0.1 N HCl; format: physicochemical; details: read-out: S; summary of the method: as §2
[26] = system: Rattus norvegicus; experiment: Antihypertensive activity rating in conscious SHR after 10 hr post dose at 50 mg/kg (po); Range 20-30%; format: functional
[27] = Half-life measured in 1:1 ratio of MeOH and phosphate buffer at pH 7; 15-17; format: ADME; details: 1:1 MeOH / phosphate buffer; summary of the method: as §1
[28] = system: Rattus norvegicus; experiment: Antihypertensive activity rating in conscious SHR after 2 hr post dose at 10 mg/kg (po); 0=No significant reduction; format: functional
[29] = pKa value, measured in 67% DMF/water
[30] = system: Rattus norvegicus; experiment: Antihypertensive activity rating in conscious SHR after 24 h post dose at 50 mg/kg (po); Range 20-30%; format: functional
[31] = system: Rattus norvegicus; experiment: Antihypertensive activity rating in conscious SHR after 2 hr post dose at 50 mg/kg (po); Range 20-30%; format: functional
[32] = system: Rattus norvegicus; experiment: Antihypertensive activity rating in conscious SHR after 18 hr post dose at 50 mg/kg (po); Range 20-30%; format: functional
[33] = system: Rattus norvegicus; experiment: Antihypertensive activity rating in conscious SHR after 18 hr post dose at 50 mg/kg (po); format: functional
[34] = system: Rattus norvegicus; experiment: Antihypertensive activity rating in conscious SHR after 10 h post dose at 10 mg/kg (po); 0=No significant reduction; format: functional
[35] = system: Rattus norvegicus; experiment: Antihypertensive activity rating in conscious SHR after 10 hr post dose at 10 mg/kg (po); 0=No significant reduction; format: functional
[36] = system: Rattus norvegicus; experiment: Antihypertensive activity rating in conscious SHR after 18 hr post dose at 50 mg/kg (po); Range 10-20%; format: functional
[37] = system: Rattus norvegicus; experiment: Antihypertensive activity rating in conscious SHR after 24 hr post dose at 50 mg/kg (po); 0=No significant reduction; format: functional
[38] = system: Rattus norvegicus; experiment: Antihypertensive activity rating in conscious SHR after 18 hr post dose at 50 mg/kg (po); 0=No significant reduction; format: functional
[39] = system: Rattus norvegicus; experiment: Antihypertensive activity rating in conscious SHR after 2 hr post dose at 50 mg/kg (po); format: functional
[40] = Half-life measured in 1:1 ratio of MeOH and phosphate buffer at pH 7; format: ADME; details: 1:1 MeOH / phosphate buffer; summary of the method: as §1
[41] = system: Rattus norvegicus; experiment: Antihypertensive activity rating in conscious SHR after 24 hr post dose at 10 mg/kg (po); 0=no significant reduction; format: functional

CC(=O)/N=c1/c(-c2c(Cl)cccc2Cl)cc2cnc(C)nc2n1C
Decrease [1]: 17%
Activity rating [2]: 10%
Activity rating [3]: 0%
T1/2 [4]: Stable
half-life [5]: 8.8 h
half-life [6]: 3.4 h
pKa [7]: 2.5
Activity rating [8]: 10%

CC(=O)N(C)c1nc2nc(C)ncc2cc1-c1c(Cl)cccc1Cl
Activity rating [9]: 0%
T1/2 [10]: Stable
Activity rating [11]: 0%
Activity rating [3]: 0%
T1/2 [4]: Stable
half-life [5]: 1.6 h
pKa [7]: 4.2

CC(=O)Nc1nc2ncncc2cc1-c1ccccc1Br
Decrease [1]: 19%
Activity rating [2]: 10%
Activity rating [12]: 0%
Activity rating [13]: 10%

Cc1ncc2cc(-c3c(Cl)cccc3Cl)c(NC(=O)c3ccoc3)nc2n1
Decrease [1]: 28%
Activity rating [14]: 10%
Activity rating [15]: 20%
Activity rating [16]: 20%

Cc1ncc2cc(-c3c(Cl)cccc3Cl)c(NC(=O)CCl)nc2n1
Decrease [1]: 24%
Activity rating [17]: 10%
Activity rating [15]: 20%
Activity rating [18]: 0%

Cc1ncc2cc(-c3c(Cl)cccc3Cl)c(N)nc2n1
Decrease [1]: 32%
Activity rating [2]: 10%
Activity rating [19]: 10%
Activity rating [20]: 10%
solubility [21]: 7 µg/mL (≈ 0.0229 mM)
Activity rating [22]: >30%
Activity rating [23]: >30%
T1/2 [4]: Stable
T1/2 [24]: Stable
solubility [25]: 4850 µg/mL (≈ 15.9 mM)

Cc1ncc2cc(-c3c(Cl)cccc3Cl)c(NC(=O)c3ccncc3)nc2n1
Decrease [1]: 18%
Activity rating [17]: 10%
Activity rating [19]: 10%
Activity rating [14]: 10%

Cc1ncc2cc(-c3c(Cl)cccc3Cl)c(NC(=O)c3ccco3)nc2n1
Decrease [1]: 27%
Activity rating [26]: 20%
Activity rating [2]: 10%
half-life [27]: 360 h
Activity rating [19]: 10%
Activity rating [28]: 0%
Activity rating [20]: 10%
solubility [21]: 220 µg/mL (≈ 0.551 mM)
T1/2 [10]: Stable
pKa [29]: 10.7
half-life [5]: 4 h
pKa [7]: 4.3
solubility [25]: 6600 µg/mL (≈ 16.5 mM)
Activity rating [30]: 20%

COC(=O)Nc1nc2nc(C)ncc2cc1-c1c(Cl)cccc1Cl
Decrease [1]: 29%
Activity rating [2]: 10%
Activity rating [19]: 10%
Activity rating [20]: 10%
solubility [21]: 280 µg/mL (≈ 0.771 mM)
T1/2 [10]: Stable
T1/2 [4]: Stable
pKa [29]: 11.3
half-life [5]: 6 h
pKa [7]: 4.2
Activity rating [8]: 10%
solubility [25]: 14600 µg/mL (≈ 40.2 mM)

NNc1nncc2ccccc12 [HYDRALAZINE]
Decrease [1]: 51% and 27%
Activity rating [14]: 10%
Activity rating [15]: 20%

Cc1ncc2cc(-c3c(Cl)cccc3Cl)c(NC(=O)C(F)(F)F)nc2n1
Decrease [1]: 23%
Activity rating [26]: 20%
Activity rating [31]: 20%
Activity rating [32]: 20%

Cc1ncc2cc(-c3c(Cl)cccc3Cl)c(NC=O)nc2n1
Decrease [1]: 33%
Activity rating [17]: 10%
Activity rating [31]: 20%
Activity rating [19]: 10%
Activity rating [22]: >30%
Activity rating [14]: 10%
Activity rating [33]: >30%

Cc1ncc2cc(-c3c(Cl)cccc3Cl)c(NC(=O)c3ccc([N+](=O)[O-])cc3)nc2n1
Activity rating [28]: 0%
Activity rating [34]: 0%

COCC(=O)Nc1nc2nc(C)ncc2cc1-c1c(Cl)cccc1Cl
Decrease [1]: 29%
Activity rating [26]: 20%
Activity rating [35]: 0%
Activity rating [31]: 20%
Activity rating [28]: 0%
Activity rating [14]: 10%
Activity rating [30]: 20%

Cc1ncc2cc(-c3c(Cl)cccc3Cl)c(O)nc2n1
Decrease [1]: 10%
Activity rating [9]: 0%
Activity rating [13]: 10%
Activity rating [36]: 10%

CC(=O)Nc1ncc2cc(-c3c(Cl)cccc3Cl)c(NC(C)=O)nc2n1
Decrease [1]: 32%
Activity rating [26]: 20%
Activity rating [9]: 0%
Activity rating [33]: >30%

CCO/C(=N\C)Nc1nc2nc(C)ncc2cc1-c1c(Cl)cccc1Cl
Decrease [1]: 10%
Activity rating [37]: 0%
Activity rating [9]: 0%
Activity rating [3]: 0%

Cc1ncc2cc(-c3c(Cl)cccc3Cl)c(NC(=O)NC(C)(C)C)nc2n1
Activity rating [9]: 0%
Activity rating [38]: 0%
Activity rating [3]: 0%

CC(=O)Nc1nc2nc(C)ncc2cc1-c1c(Cl)cccc1Cl
Decrease [1]: 45%
Activity rating [39]: >30%
Activity rating [20]: 10%
solubility [21]: 6050 µg/mL (≈ 17.4 mM)
Activity rating [22]: >30%
half-life [40]: 60 h
pKa [29]: 12.8
half-life [5]: < 0.0833 h
Activity rating [15]: 20%
half-life [6]: 12.5 h
pKa [7]: 4.1
Activity rating [16]: 20%
solubility [25]: 34200 µg/mL (≈ 98.5 mM)
Activity rating [33]: >30%

Cc1ncc2cc(-c3c(Cl)cccc3Cl)c(NC(=O)c3cccnc3)nc2n1
Decrease [1]: 26%
Activity rating [17]: 10%
Activity rating [26]: 20%
Activity rating [2]: 10%
Activity rating [20]: 10%
solubility [21]: 2630 µg/mL (≈ 6.41 mM)
T1/2 [10]: Stable
half-life [40]: 54 h
pKa [29]: 9.8
half-life [5]: 4 h
pKa [7]: 4.1
solubility [25]: 26600 µg/mL (≈ 64.8 mM)

CNc1nc2nc(C)ncc2cc1-c1c(Cl)cccc1Cl
Decrease [1]: 21%
Activity rating [2]: 10%
Activity rating [32]: 20%
Activity rating [13]: 10%

CCC(=O)Nc1nc2nc(C)ncc2cc1-c1c(Cl)cccc1Cl
Decrease [1]: 35%
Activity rating [39]: >30%
Activity rating [17]: 10%
Activity rating [19]: 10%
Activity rating [22]: >30%
Activity rating [41]: 0
Activity rating [33]: >30%
